MC4R antag cAMP: antagonists of human melanocortin 4 receptor (MC4R); inhibition, % at 6.5 µM; MC4R-expressing cells, MTII-stimulated cAMP, LANCE TR-FRET; AID 540295; 0.48% of 360,000 active;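 active = inhibition above its plate's cutoff, the mean of tested wells on that plate plus 3 SD, cut at about 29% in these data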
Target sequence (P32245 whole entry, looked up): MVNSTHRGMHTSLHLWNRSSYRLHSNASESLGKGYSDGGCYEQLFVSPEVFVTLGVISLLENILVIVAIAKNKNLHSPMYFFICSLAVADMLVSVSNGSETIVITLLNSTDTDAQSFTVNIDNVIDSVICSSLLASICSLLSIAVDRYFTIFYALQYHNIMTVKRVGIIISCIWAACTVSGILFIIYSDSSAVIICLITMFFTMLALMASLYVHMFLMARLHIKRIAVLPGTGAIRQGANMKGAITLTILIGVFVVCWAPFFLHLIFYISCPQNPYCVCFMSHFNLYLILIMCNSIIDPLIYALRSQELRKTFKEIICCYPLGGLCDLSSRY
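Assay system: U2OS cells stably expressing human melanocortin 4 receptor (MC4R) / Dosing: 6.5 µM / Timing: compound 30 min, challenge 1 h, detection 1 h / Measured by: Eu-cAMP/anti-cAMP TR-FRET, emission 671 nm / Replicates: singlicate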
AHR activator: activates the human aryl hydrocarbon receptor; P35869; AHR-responsive luciferase reporter cells, luminescence; activation, % at 5 µM; 2.5% of 320,000 active; in the data active = activation above about 47%
m5-HT2A agonist: activates the mouse 5-HT2A serotonin receptor. P35363. CHO-K1 mHTR2A beta-arrestin complementation, luminescence; percent of 30 µM serotonin response. activation, % at 7.6 µM. 0.66% of 360,000 active. AID 624169;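 active = activation above a run cutoff, the mean activation of all tested compounds plus 3 SD, cut at about 14% in these data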
MC4R barr agon: human MC4R agonism via beta-arrestin; P32245; U2OS MC4R beta-arrestin complementation, luminescence; percent of melanotan II response, DMSO zero; activation, % at 8.9 µM; 0.98% of 360,000 active;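 active = activation above a per-plate cutoff, the mean activation of sample wells on that plate plus 3 SD, cut at about 8% in these data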
FXN GAA850 act: frataxin GAA850 promoter activation | HEK293 lucGAA850 FXN promoter luciferase reporter, 24 h; percent of 10 µM SAHA response | activation, % at 6 µM | 0.56% of 360,000 active | AID 540364;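 active = activation above the average of all compounds screened plus 3 SD, cutoff fixed separately per campaign, cut at about 7.5% in these data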
MC4R barr conf: human MC4R beta-arrestin agonism confirmation; shares compounds with MC4R barr agon; U2OS MC4R beta-arrestin recruitment, luminescence; scaled DMSO 0%, Melanotan II 100%; activation, % at 8.9 µM; 31% of 2,400 active; AID 602192;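 active = mean activation across replicates above the hit cutoff set in the earlier primary screen, cut at about 8% in these data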
MOR DOR agonist: activates mu-delta opioid heterodimer, MC4R agonist counter-screen; shares compounds with MC4R barr agon; U2OS PathHunter beta-arrestin, beta-gal luminescence; percent of deltorphin B response, DMSO zero; activation, % at 9.2 µM; 5.8% of 2,400 active; AID 602194;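 active = mean activation across replicates exceeds the hit threshold derived in the earlier primary screen, cut at about 18% in these data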
Large screens that a line does not name were inactive (follow-up assays come after a bar, where shown). An excerpt weighted towards active compounds, which were near 4.7% of everything screened.

COC(=O)[C@]1(C)N[C@H](CN(C)C(=O)c2ccccc2)[C@@H]2C(=O)N(C)C(=O)[C@@H]21	none
COc1cccc(COC(=O)c2ccc3c(c2)NC(=O)C(C)S3)c1OC (stereo not drawn)	MC4R barr agon 19 | MC4R barr conf inactive | MOR DOR agonist inactive
COc1ccccc1NC(=S)NC(=O)c1ccc(Cn2cc(Br)cn2)cc1	MC4R barr agon 24 | MC4R barr conf 12 | MOR DOR agonist inactive
Cc1ccc(C)c(OCc2ccc(C(=O)Nc3ccc([N+](=O)[O-])cn3)o2)c1	MC4R barr agon 15.8 | MC4R barr conf inactive | MOR DOR agonist inactive
CCOC(=O)c1oc2ccccc2c1NC(=O)COc1cccc(OC)c1	none
O=C(/C=C/c1ccc(Cl)c([N+](=O)[O-])c1)Nc1ccc(N2CCCC2)c(Cl)c1	MC4R barr agon 11 | MC4R barr conf inactive | MOR DOR agonist inactive
Cc1ccc(N2C(=O)/C(=C/c3ccco3)SC2=S)cc1	MC4R barr agon 22.9 | MC4R barr conf inactive | MOR DOR agonist inactive
O=C(Nc1ncccc1O)c1ccc(S(=O)(=O)NCc2ccco2)cc1	none (no result: AHR activator)
COc1cccc(OC)c1C1=CC(=O)C[C@H](c2ccc3c(c2)OCO3)C1	none
COc1cc(/C=C/CNC[C@H]2O[C@@H](n3cnc4c(N)ncnc43)[C@H](O)[C@@H]2O)ccc1O	none (no result: MC4R antag cAMP, AHR activator, MC4R barr agon, FXN GAA850 act)
CC1(C(=O)NCc2ccccc2)CSCC(=O)N1C1CC1 (stereo not drawn)	none (no result: MC4R antag cAMP, AHR activator, MC4R barr agon, FXN GAA850 act)
O=C1COc2ccc(S(=O)(=O)NCCc3ccccc3)cc2N1	none
COc1cc(NC(=O)COc2ccccc2[N+](=O)[O-])ccc1NC(=O)c1cccs1	MC4R barr agon 38 (no result: AHR activator) | MC4R barr conf 18 | MOR DOR agonist inactive
COc1cc(/C=C/C(=O)OCC(=O)Nc2cc(C(F)(F)F)ccc2N2CCOCC2)ccc1O	MC4R barr agon 23.6 | MC4R barr conf inactive | MOR DOR agonist inactive
COc1cc(CNC(=O)c2cc(-c3ccc(F)cc3OC)n[nH]2)cc(OC)c1	none (no result: AHR activator)
O=C(Nc1ccn(Cc2c(F)c(F)cc(F)c2F)n1)c1ccc(COc2cc(Cl)ccc2Cl)o1	MC4R barr agon 11 | MC4R barr conf inactive | MOR DOR agonist inactive
Cn1c(SCC(=O)Nc2ccc3c(c2)oc2ccccc23)nnc1-c1ccccc1	MC4R barr agon 10 | MC4R barr conf inactive | MOR DOR agonist inactive
CCOC(=O)C(C#N)(Cc1cc(OC)cc(OC)c1)Cc1cc(OC)cc(OC)c1	none
CCOC(=O)c1c(NC(=O)CN2CCCc3ccccc32)sc(C(C)=O)c1C	MC4R barr agon 23 | MC4R barr conf inactive | MOR DOR agonist inactive
C=CCSc1nc2c(c(=O)[nH]c(=O)n2C)n1Cc1ccc(C)cc1	MC4R barr agon 14 | MC4R barr conf inactive | MOR DOR agonist inactive
c1cc(-c2ccc(N3CCOCC3)cc2)n2cnnc2c1	none (no result: AHR activator)
Cc1ccc(C(C)C)c(OCCNCCc2ccccc2)c1	MC4R barr agon 9.9 | MC4R barr conf inactive | MOR DOR agonist inactive
Cc1ccc(N2C(=O)CS/C2=N\C(=S)Nc2ccccc2)cc1	MC4R barr agon 27 | MC4R barr conf inactive | MOR DOR agonist inactive
CCOC(=O)c1oc2ccccc2c1NC(=O)COc1ccc(F)cc1	MC4R barr agon 37 | MC4R barr conf 25 | MOR DOR agonist 21
S=c1nc(Cc2ccccc2)[nH]c2ccccc12	none
Nc1ccc(-n2c(N)c(C(=O)NCc3ccc4c(c3)OCO4)c3nc4ccccc4nc32)cc1	MC4R barr agon 13 | MC4R barr conf inactive | MOR DOR agonist inactive
COc1ccc(CNC(=O)C[C@@H]2C=C[C@@H](NS(=O)(=O)c3cccc(OC)c3)[C@@H](CO)O2)cc1	none (no result: MC4R antag cAMP, AHR activator, MC4R barr agon, FXN GAA850 act)
Cc1ccc(NC(=O)c2ccc(S(=O)(=O)N3CCC(C)CC3)cc2)cc1	MC4R barr agon 11 | MC4R barr conf inactive | MOR DOR agonist inactive
Cc1ccc(C)c(OCCC(=O)OCC(=O)Nc2cc(S(=O)(=O)N3CCCCC3)ccc2C)c1	none
Cc1ccc(S(=O)(=O)N2CCN(S(=O)(=O)N3CCC(C)CC3)CC2)cc1C	MC4R barr agon 10 | MC4R barr conf inactive | MOR DOR agonist inactive
Cc1ccccc1-c1cnc(C(O)c2c(C)ccc3ccccc23)[nH]1 (stereo not drawn)	none (no result: AHR activator)
Cc1ccc(Cn2nc(C)cc2C(=O)Nc2ccccc2Cl)cc1	none
CCc1n[nH]c(=S)n1/N=C/c1cc(Br)c(O)c(OC)c1	none
O=C(N/N=C/c1cccc(OCc2ccccc2)c1)c1ccc(Br)cc1	MC4R barr agon 17 | MC4R barr conf inactive | MOR DOR agonist inactive
CC(=C/c1ccco1)/C=N/NC(=O)CSc1nnc(SCc2ccc(C)cc2)s1	MC4R barr agon 20 | MC4R barr conf inactive | MOR DOR agonist inactive
COc1cc2c(cc1NC(=O)c1cc(-c3cccnc3)nc3ccc(C)cc13)oc1ccccc12	none
Nc1ccc2c(c1)C(=O)c1cc(N)c(Cl)cc1-2	none (no result: AHR activator)
O=C(NC(=S)Nc1ccc2oc(=O)ccc2c1)c1cccc(Cl)c1	MC4R barr agon 20 | MC4R barr conf inactive | MOR DOR agonist inactive
CCOc1cc(S(=O)(=O)Nc2cc(C)cc(C)c2)ccc1Cl	MC4R barr agon 9.6 | MC4R barr conf inactive | MOR DOR agonist inactive
CC1CCN(S(=O)(=O)c2ccc(NC(=O)Cn3nnc(-c4ccccc4F)n3)cc2)CC1	MC4R barr agon 12 | MC4R barr conf 15 | MOR DOR agonist inactive
On1onc2c3cc(-c4ccccc4)nc3ccc21	none
CC1=CC(=O)Nc2ncccc2O1	none (no result: AHR activator)
COC(=O)[C@@]1(Sc2ccc(C)cc2)CC(=O)N(C(=O)c2ccccc2)[C@@H]1c1ccccc1	none (no result: MC4R antag cAMP, AHR activator, MC4R barr agon, FXN GAA850 act)
CN(C)c1ccc(/C=C(\C#N)C(=O)c2ccccc2)cc1	MC4R barr agon 19 | MC4R barr conf inactive | MOR DOR agonist inactive
CC(C)c1ccc(NC(=O)Cn2ncn3c(cc4ccccc43)c2=O)cc1	MC4R barr agon 12 | MC4R barr conf inactive | MOR DOR agonist inactive
COc1ccc(CN(C)CC(=O)Nc2ccc(N3CCOCC3)cc2)cc1OC	none
COc1cc2c(-c3ccccc3O)nc3c(c(C)nn3-c3ccccc3)c2cc1OC	MC4R barr agon 11.4 | MC4R barr conf inactive | MOR DOR agonist 19.8
Cc1noc(NS(=O)(=O)c2ccc(NC(=O)c3cc(F)c(F)c(F)c3F)cc2)c1C	none (no result: AHR activator)
